# Screening results as filed in PubChem.
# Beta cell apopt – inhibitors of cytokine-induced beta cell apoptosis, primary screen, luminescence | INS-1E cytokine-induced death, ATP luminescence, 48 h; percent of positive-control rescue, neutral wells zero | protection from apoptosis, % (test concentration not listed) | hit rate 0.8% among 300,000 | AID 435005, 2010;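 active = Every replicate reaches about 75%, or at least half do and their mean reaches it too, limit read from the data; inconclusive = At least half of replicates reach the limit but their mean does not; inactive = Under half of replicates reach the limit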;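 note: 0% = cytokine-treated negative control wells and 100% = positive control rescue; higher means more ATP so stronger rescue from cytokine killing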
# Calb FLC – C. albicans growth inhibition with fluconazole, primary screen, CaCi-2 strain, Alamar Blue fluorescence; C. albicans CaCi-2 (fluconazole-resistant clinical isolate) + fluconazole, 48 h; growth inhibition, % (test concentration not listed); hit rate 0.57% among 300,000; AID 1979, 2009;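 active = growth inhibition above about 58% in most replicates, limit read from the data, passing the limit was not always enough; inconclusive = exactly half the replicates above a set limit; inactive = most replicates below a set limit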;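 note: all wells also contain fluconazole at 8 µg/ml as a sub-toxic cotreatment; 0% = median of DMSO wells and 100% = median of geldanamycin control wells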
# Mdm2 MdmX PPI – inhibitors of human Mdm2-MdmX association, primary screen, cell-based, luminescence, split luciferase, SaOS-2, uHTS | inhibition, % at 8 µM | Protein Mdm4 (Homo sapiens) + E3 ubiquitin-protein ligase Mdm2 (Homo sapiens), … | AID 485346, 2010 | SaOS-2 split-luciferase Mdm2/MdmX complementation | hit rate 3% among 330,000;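 active = inhibition of at least 50% at 8 µM in the primary screen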
# Target sequence (O15151 whole entry, looked up): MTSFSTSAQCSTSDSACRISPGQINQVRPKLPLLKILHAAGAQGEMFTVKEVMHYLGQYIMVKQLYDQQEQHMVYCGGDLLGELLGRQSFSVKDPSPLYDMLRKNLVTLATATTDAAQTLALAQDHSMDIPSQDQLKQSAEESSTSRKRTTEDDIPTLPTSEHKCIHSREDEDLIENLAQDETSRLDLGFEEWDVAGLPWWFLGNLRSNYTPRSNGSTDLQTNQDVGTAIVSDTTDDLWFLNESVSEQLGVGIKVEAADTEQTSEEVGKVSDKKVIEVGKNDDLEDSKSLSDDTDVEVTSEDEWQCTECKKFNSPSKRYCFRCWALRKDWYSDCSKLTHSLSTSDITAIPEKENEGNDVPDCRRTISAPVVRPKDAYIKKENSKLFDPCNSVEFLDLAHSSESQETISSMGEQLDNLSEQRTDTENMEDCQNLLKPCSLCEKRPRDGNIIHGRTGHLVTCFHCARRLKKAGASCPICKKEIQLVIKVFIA
# Target sequence (Q00987 whole entry, looked up): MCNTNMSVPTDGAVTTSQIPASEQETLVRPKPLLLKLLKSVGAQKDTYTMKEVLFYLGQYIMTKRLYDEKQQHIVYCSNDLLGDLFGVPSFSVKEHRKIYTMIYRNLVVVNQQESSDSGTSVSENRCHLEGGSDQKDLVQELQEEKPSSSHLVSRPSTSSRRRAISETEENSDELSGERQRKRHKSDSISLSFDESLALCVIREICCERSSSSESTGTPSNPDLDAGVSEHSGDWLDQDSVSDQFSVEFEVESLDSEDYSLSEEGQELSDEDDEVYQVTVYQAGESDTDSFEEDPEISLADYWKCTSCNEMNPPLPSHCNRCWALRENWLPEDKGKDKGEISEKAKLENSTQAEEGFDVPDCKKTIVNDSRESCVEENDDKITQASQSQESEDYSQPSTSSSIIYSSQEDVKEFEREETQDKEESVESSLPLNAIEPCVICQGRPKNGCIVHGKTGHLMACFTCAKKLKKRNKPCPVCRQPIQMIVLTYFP
# SKKanGAS inh – S. pyogenes SKKanGAS growth inhibitors in kanamycin, primary screen, streptokinase expression inhibitor project, SKKanGAS strain, BacTiter-Glo luminescence; AID 1662, 2009; hit rate 1.3% among 300,000; inhibition, % at 7.5 µM; 6 h;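 active = mean replicate score, as percent of positive control median, at least 50; inconclusive = mean below 50 but one replicate at or above 50; inactive = mean and every replicate below 50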;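 note: strain carries kanamycin resistance gene driven by streptokinase promoter and grows in 40 µg/ml kanamycin; loss of luminescence reflects streptokinase promoter inhibition or plain growth inhibition; 0% = median of DMSO wells and 100% = positive control at its reference dose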
# CSC inhib – cancer stem cell viability inhibitors, primary screen, luminescence | cancer stem cell-like cells viability | inhibition, % at 7.5 µM | hit rate 1.1% among 300,000 | AID 2717, 2010; in the data active = inhibition above about 75%; inconclusive = no clear call, values can overlap the other calls; tested in HMLE shEcad cells
# T cruzi inh – inhibitors of intracellular T. cruzi growth, primary screen, luminescence, NIH3T3 host cells; hit rate 1.4% among 300,000; inhibition, % (test concentration not listed); T. cruzi beta-gal in NIH3T3, 90 h;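 active = mean inhibition across valid replicates above about 55%, limit read from the data; inconclusive = mean below that limit but half or more replicates reach it; inactive = mean below it, under half of replicates reach it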;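 note: signal also drops with host cell toxicity which is not excluded here; 0% = plate median of DMSO wells and 100% = zero luminescence signal; higher percent means less beta-gal luminescence so fewer parasites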
#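 Assay system: NIH/3T3 host cells with β-galactosidase reporter T. cruzi; input: 5,000 host fibroblasts per well; compound: single 50 nL compound addition per well in DMSO; timing: ≥90 h infection period, 3 h prior cell attachment; measured by: GalScreen β-gal luminescence, detergent lysis, 60 min; evaluation: percent inhibition of parasite-derived β-gal signal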
# An asterisk follows results filed as active; ? = inconclusive; / = no result given; + = active, no number. Most compounds without a hit are left out; they make up all but 5.7% or so of the library.
SMILES,Beta cell apopt,Calb FLC,Mdm2 MdmX PPI,SKKanGAS inh,CSC inhib,T cruzi inh
C=CCN(C(=O)c1csnn1)C(C(=O)NC1CCCC1)c1c(F)cccc1Cl (stereo not given),-3.8,17.6,28.7,2.2,/,3.5
O=[N+]([O-])c1cc([N+](=O)[O-])c2oc(-c3ccccc3)c(Br)c2c1O,/,?,/,69.0*,/,-0.7
CCCCCCOC(=O)C(C#N)c1nc2ccccc2nc1N1CCCCC1 (stereo not given),13.0,-4.6,-16.2,33.4,36.3,37.0
COc1ccc(C(=S)N2CCN(c3ccccc3Cl)CC2)cc1OC,-2.5,0.5,-25.3,-3.8,-2.1,-3.5
O=C(CCc1ccccc1)N=C1SC2CS(=O)(=O)CC2N1c1ccccc1F (stereo not given),-4.2,/,5.7,-3.2,0.7,9.0
N#Cc1cc2ccccc2nc1SCC(=O)Nc1ccc(S(=O)(=O)N2CCCC2)cc1,27.0,0.2,-16.0,4.5,29.1,56.3*
O=C1NN(c2cccc(Br)c2)C(=O)/C1=C\c1ccccc1,-17.1,-10.5,13.3,2.6,109.0*,7.5
O=C(c1ccco1)N1CCN(C(=O)c2cc(-c3ccncc3)nc3ccc(Br)cc23)CC1,2.6,-1.6,1.8,2.8,16.6,56.4*
CC(C)Sc1nnc(SCC(=O)NCCCN2CCCC2=O)s1,0.4,/,1.6,/,3.0,/
C=CCc1cc(Cl)ccc1OCCn1ccnc1,-3.4,-33.5,5.0,6.6,8.7,21.9
CCOC(=O)C1CCCN(Cc2ccc(OCc3ccccc3)cc2)C1 (stereo not given),-3.8,0.1,19.6,2.1,11.6,62.2*
Cc1ccccc1-n1ccnc1SCC(=O)NC1CCCC1,-1.6,3.4,16.5,-6.5,-14.7,-3.0
Cc1ccc(CC(=O)Nc2ncc([N+](=O)[O-])s2)cc1,20.2,82.3*,-83.3,-5.9,8.0,69.3*
Cc1nn(-c2ccccc2)c(Cl)c1/C=N/Nc1ccc(S(=O)(=O)Nc2ccccc2C(=O)O)cc1[N+](=O)[O-],-1.1,62.8,-9.4,118.6*,96.4*,-15.1
O=C(CC1SC(=Nc2cccc3ccccc23)N(Cc2ccccn2)C1=O)Nc1ccccc1Br (stereo not given),-7.8,-3.1,3.1,6.4,17.6,43.1
Cc1onc(-c2ccccc2)c1C(=O)NNC(=S)NC(=O)c1ccc2c(c1)OCO2,12.4,4.4,31.8,98.2*,24.0,-7.2
CC(C)COc1ccc(-c2nn(-c3ccccc3)cc2/C=C2/SC(=S)N(CC(=O)O)C2=O)cc1,-3.4,-3.9,14.3,71.8*,+,-5.1
COc1ccc(Nc2cc(C)nc3ccccc23)cc1,12.4,-20.6,23.3,/,/,-13.6
CCc1ccc(C(=O)C(C)OC(=O)Cn2[nH]c(=O)c3ccccc3c2=O)cc1 (stereo not given),-0.2,/,-20.6,/,-7.1,/
CC1CC(C)CN(CC(O)COCc2ccccc2)C1 (stereo not given),-3.9,-1.0,13.8,-1.3,-15.1,12.3
Cc1ccc(NC(=S)N/N=C2\CC(C)(C)Oc3ccc(O)cc32)cc1,1.9,-1.2,28.0,-1.4,46.3,-8.2
Cc1cc2nc(-c3ccc(SCc4ccc(C#N)cc4)nc3)[nH]c2cc1C,9.2,-4.1,18.9,37.6,16.3,56.3*
Cc1ccc(N/N=C/c2ccncc2)cc1,-1.4,99.7*,-25.8,-0.2,79.3*,15.3
CCOC(=O)c1c(NC(=S)NCC2CCCO2)sc(C)c1C (stereo not given),/,85.0*,4.0,-2.7,-10.5,1.5
Cc1ccc2c(c1)c1c(n2CC(O)Cn2c(C)nc3ccccc32)C(=O)CCC1 (stereo not given),/,-0.8,16.4,-5.9,4.5,6.7
SMILES,Beta cell apopt,Calb FLC,Mdm2 MdmX PPI,SKKanGAS inh,CSC inhib,T cruzi inh
COc1ccc(NC(=O)CSCC(=O)Nc2ccc(C)c(S(=O)(=O)N3CCCCCC3)c2)cc1,-0.4,-5.0,30.5,-0.9,/,-0.8
Clc1cccc(-c2nc(NCCCN3CCOCC3)c3ccccc3n2)c1,-1.8,28.3,8.9,14.3,91.4*,8.1
CN(C)c1ccc(-c2n(C)c3ccccc3[n+]2C)cc1,/,101.7*,8.8,-10.6,/,73.0*
CCc1cc(C(=O)NNC(=S)Nc2cc(C)ccc2C)cs1,3.5,99.1*,-1.7,-0.5,4.5,5.2
CC(C(=O)NC1C(=O)N2C(C(=O)O)=C(CSc3nnnn3C)CSC12)n1cc(Br)cn1 (stereo not given),-8.3,7.0,-6.4,97.4*,-8.5,-8.8
O=C(c1cc(COc2ccc3ncccc3c2)on1)N1CCCCCC1,90.7*,-4.5,-7.7,1.4,14.9,31.1
CCCCn1c(/C=N/Nc2nc3ccccc3[nH]2)nc2ccccc21,75.9*,-3.6,47.4,94.7*,/,39.1
Cc1ccc(O)c(-c2cc3ccccc3[nH]2)c1,2.7,82.6*,8.2,7.3,44.2,50.2
Cc1cc(C)nc(N/N=C/c2ccccc2Cl)n1,2.7,-10.7,-36.3,2.8,1.6,-11.1
O=C(NC1CCSc2ccccc21)c1ccc(C(F)(F)F)cc1 (stereo not given),-0.5,-6.9,29.8,3.8,-9.8,8.6
COc1ccc(NC(=O)/C(C#N)=C\c2ccc(N3CCOCC3)o2)cc1,5.6,103.1*,24.3,-6.4,-3.5,0.3
Cc1cc(N/N=C/c2ccc(N(C)C)cc2)c2ccccc2n1,-1.8,1.1,4.6,-2.0,-5.0,-11.6
C=CCOC(=O)C(C#N)c1nc2ccccc2nc1N1CCN(Cc2ccc3c(c2)OCO3)CC1 (stereo not given),-3.3,0.5,24.5,12.8,38.0,57.2*
COc1cc(NC(=O)c2cc(-c3ccccc3)on2)cc(OC)c1OC,2.2,19.9,-4.0,-7.8,14.9,-3.9
O=C(NN1C(=O)c2cc(Br)ccc2NC1c1cc(Br)cc(Br)c1O)c1ccncc1 (stereo not given),-12.3,1.0,4.3,58.7*,31.5,8.9
COc1ccccc1/C=C1\SC(=S)N(CCC(=O)NNC(=O)c2ccccc2O)C1=O,-6.7,-6.2,38.8,51.9*,-22.6,-1.8
Cc1nnc(NC(=O)c2ccc(S(=O)(=O)N(C)Cc3ccccc3)cc2)o1,0.1,87.4*,5.4,?,22.3,-3.4
C#CCOCCOCCOCCNc1nc(N2CCN(C(=O)CCCCCCCCCCNC(=O)Cn3cc(CCCCCN)nn3)CC2)nc(N2CCN(C(=O)CCCCCCCCCCNC(=O)[C@@H]([C@H](C)O)n3cc(C)nn3)CC2)n1,-1.7,/,46.8,/,10.1,/
CCOCCCNC(=O)c1cc2c(-c3ccc(Cl)cc3)nn(C)c2s1,-0.5,8.8,19.1,-2.1,13.7,3.8
Cc1cccc(Nc2nc(-c3ccc(O)cc3O)cs2)n1,-0.6,3.7,-86.2,-2.1,96.5*,-15.2
